The target in one series is CD13 (aminopeptidase N) (Homo sapiens, UniProt P15144). The series can be described thus: CD13 enzyme inhibition / steady-state enzyme kinetic analysis. It is filed as biochemical. The note with it: for inhibition model (affected Km, but not Vmax of CD13): steady-state kinetics, double reciprocal plot; for effect of glycine N-methylation of the named peptide on CD13 inhibition: methylated vs non-methylated peptide. Put shortly:
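Enzyme inhibition was run with methylated and non-methylated peptides. IC50 is the peptide concentration inhibiting 50% of activity, from independent experiments each in duplicate. For steady-state kinetics, initial velocity was measured across varied substrate and peptide amounts and plotted as V versus substrate and as double-reciprocal plots. Ki came from two independent experiments (mean ± SE).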

Series [1] is classed as physicochemical. To be noted: 37 °C, 0.1 M ammonium bicarbonate, pH 8.5, 16 or 42 h.
The next series deals with αvβ3 integrin (Homo sapiens, UniProt P05106+P06756). Put plainly: Integrin binding assay. To be noted: after 16 h of incubation in 0.1 M ammonium bicarbonate pH 8.5, 37 °C; competitive ELISA.
The next series has as its target CD13 (Homo sapiens, UniProt P15144). Put plainly: MS analysis of peptides after incubation with CD13. It is filed as biochemical. To be noted: 40 min incubation with CD13, peptide 30 µM. Put shortly:
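Peptides were incubated with or without CD13 (the no-enzyme incubation served as control), then analysed by MS.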

The test system of series [2] is CD13+ endothelial cells (HUVEC). The series can be described thus: Binding of peptide-Qdot605 nanoparticles to cultured HUVEC. Format: cell-based, human. The note with it: peptide coupled to Qdot605 fluorescent nanoparticles, 6 nM, 2 h. Put shortly:
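The control was nanoparticles activated with sulfo-SMCC but lacking peptide. Cell-bound Qdots (red) were imaged by fluorescence microscopy at 400X, with DAPI nuclear counterstain.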

The conditions of series [3]: physiological solutions; cited from earlier work.

Bridge positions count the residues as written; N and C are the ends. Peptide text beside a SMILES is read from it.

On to `N=C(N)NCCC[C@@H]1NC(=O)CNC(=O)[C@H](CC(N)=O)NC(=O)[C@@H](N)CSSC[C@@H](C(=O)O)NC1=O` [CNGRC, reference compound] (H-CNGRC-OH; disulfide 1-5; N-terminus and C-terminus assumed), for which, on CD13 (aminopeptidase N), the inhibition constant (Ki) (in general, a dissociation constant, usually derived from enzyme kinetics or from competition with a known ligand) is 134 ± 28 µM and the “inhibition model (affected Km, but not Vmax of CD13)” value was “competitive inhibition”.
As to `N=C(N)NCCC[C@@H]1NC(=O)CNC(=O)[C@H](CC(N)=O)NC(=O)CNC(=O)[C@H](CS)NC(=O)CNC1=O` [N1, c[CGNGRG]] (cyclo(CGNGRG)), in series [1], the “asparagine deamidation (change of molecular mass by MS)” value is “complete deamidation”. Moreover, on αvβ3 integrin, the “binding to αvβ3 integrin after incubation” value is “could bind”. Also, on CD13 (aminopeptidase N), the Ki was determined as 12.4 ± 5.4 µM; the “effect of glycine N-methylation of the named peptide on CD13 inhibition” value is “did not impair CD13 binding”; the “inhibition model (affected Km, but not Vmax of CD13)” value is listed as “competitive inhibition”. At CD13, the “change in molecular mass upon incubation with CD13 (peptide cleavage)” value is given as “No change”. The “binding to CD13+ endothelial cells (HUVEC)” value in series [2] is reported as “could bind”.
For CNGRCG, in series [3], the “half-life (deamidation)” value was 3 to 5 h.
Turning to cyclo(CNGRGG) [N3], on αvβ3 integrin, the “binding to αvβ3 integrin after incubation” value is “could bind”. Moreover, the “effect of glycine N-methylation of the named peptide on CD13 inhibition” value at CD13 (aminopeptidase N) is “reduction of inhibitory potency”.
